From ChEMBL document CHEMBL1123069, “[[(4,5-Dihydro-2-oxazolyl)phenoxy]alkyl]isoxazoles. Inhibitors of picornavirus uncoating” (1985)
≈ marks a conversion by molar mass, not a printed value. Calls of active or inactive are those of the source. The rule behind the calls is not given here.

Legend:
[1] = system: Mus musculus; test: In vivo antiviral activity at 4 mg/kg oral dose in mice infected with Poliovirus; assay type: functional
Summary of the method: (§1)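 Mice given oral drug or placebo starting 1 h before intracerebral infection with poliovirus type 2. Doses were 4, 8, 16 or 32 mg/kg, with 20 mice per group. Survival was scored as % survivors and number surviving out of total, with the test ending 20 days post-infection.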

[2] = species on record: Mus musculus; test: MIC at the Maximal testable level in mice was evaluated; assay type: functional; settings: read-out: MIC
[3] = system: Mus musculus; test: Prevention of Echo-9-Induced Paralysis in Suckling mice by intraperitoneal administration at dose 3.3 mg/kg; Expressed as % nonparalyzed; assay type: functional
Summary of the method: (§2)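 Suckling mice infected subcutaneously with a lethal dose of ECHO-9 virus. Intraperitoneal dosing at 1.0, 3.3, 10 or 33 mg/kg, or placebo, began 1 h before infection and continued once daily for 8 days. Groups of 30 animals were scored for paralysis, and the test ended 14 days post-infection. Results are given as % nonparalyzed (± spread) and as the nonparalyzed/total count.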

[4] = In vitro antiviral activity against mice infected intracerebrally with Poliovirus type-2; assay type: functional
[5] = system: Mus musculus; test: In vivo antiviral activity at 8 mg/kg oral dose in mice infected with Poliovirus; assay type: functional; summary of the method: as §1
[6] = system: Mus musculus; test: In vivo antiviral activity at 32 mg/kg oral dose in mice infected with Poliovirus; 15/20; assay type: functional; summary of the method: as §1
[7] = system: Mus musculus; test: In vivo antiviral activity at 4 mg/kg oral dose in mice infected with Poliovirus; 8/20; assay type: functional; summary of the method: as §1
[8] = species on record: Mus musculus; test: Prevention of Echo-9-Induced Paralysis in Suckling mice with Placebo; expressed as no. nonparalyzed/total 0/30; assay type: functional; summary of the method: as §2
[9] = system: Mus musculus; test: Prevention of Echo-9-Induced Paralysis in Suckling mice by intraperitoneal administration at dose 3.3 mg/kg; expressed as no. nonparalyzed/total 6/30; assay type: functional; summary of the method: as §2
[10] = system: Mus musculus; test: In vivo antiviral activity of the compound in Placebo treated mice infected with Poliovirus; 4/20; assay type: functional; summary of the method: as §1
[11] = system: Mus musculus; test: Prevention of Echo-9-Induced Paralysis in Suckling mice by intraperitoneal administration at dose 10 mg/kg; Expressed as % nonparalyzed; assay type: functional; summary of the method: as §2
[12] = system: Mus musculus; test: Prevention of Echo-9-Induced Paralysis in Suckling mice by intraperitoneal administration at dose 1 mg/kg; expressed as no. nonparalyzed/total 2/30; assay type: functional; summary of the method: as §2
[13] = system: Enterovirus; test: In vitro antiviral activity against Rhinovirus type-2; assay type: functional
[14] = system: Mus musculus; test: Prevention of Echo-9-Induced Paralysis in Suckling mice by intraperitoneal administration at dose 1 mg/kg; Expressed as % nonparalyzed; assay type: functional; summary of the method: as §2
[15] = system: Mus musculus; test: Prevention of Echo-9-Induced Paralysis in Suckling mice by intraperitoneal administration at dose 10 mg/kg; expressed as no. nonparalyzed/total 19/30; assay type: functional; summary of the method: as §2
[16] = system: Mus musculus; test: Prevention of Echo-9-Induced Paralysis in Suckling mice by intraperitoneal administration at dose 33 mg/kg; Expressed as % nonparalyzed; assay type: functional; summary of the method: as §2
[17] = system: Mus musculus; test: In vivo antiviral activity at 16 mg/kg oral dose in mice infected with Poliovirus;13/20; assay type: functional; summary of the method: as §1
[18] = system: Mus musculus; test: In vivo antiviral activity at 16 mg/kg oral dose in mice infected with Poliovirus; assay type: functional; summary of the method: as §1
[19] = system: Mus musculus; test: In vivo antiviral activity at 32 mg/kg oral dose in mice infected with Poliovirus; assay type: functional; summary of the method: as §1
[20] = system: Mus musculus; test: Prevention of Echo-9-Induced Paralysis in Suckling mice by intraperitoneal administration at dose 33 mg/kg; expressed as no. nonparalyzed/total 29/30; assay type: functional; summary of the method: as §2
[21] = system: Mus musculus; test: In vivo antiviral activity at 8 mg/kg oral dose in mice infected with Poliovirus; 9/20; assay type: functional; summary of the method: as §1
[22] = species on record: Mus musculus; test: Prevention of Echo-9-Induced Paralysis in Suckling mice with Placebo; Expressed as % nonparalyzed; assay type: functional; summary of the method: as §2
[23] = system: Mus musculus; test: In vivo antiviral activity of the compound in Placebo treated mice infected with Poliovirus; assay type: functional; summary of the method: as §1
[24] = system: Mus musculus; test: In vitro antiviral activity against mice infected intracerebrally with Poliovirus type-2; IA=Inactive; assay type: functional, organism-based

**Q.** What does the source list for Cc1cc(CCCCCCCOc2ccc(C3=NCCO3)cc2)on1 [DISOXARIL]?
**A.** Survivors [1]: 40%; maximal testable concentration [2]: 6.2 µg/mL; Activity [3]: 20%; MIC [4]: 0.004 µg/mL (≈ 0.0117 µM); Survivors [5]: 45%; No. of survivors/total [6]: 15; No. of survivors/total [7]: 8; Activity [8]: 0; Activity [9]: 6; No. of survivors/total [10]: 4; Activity [11]: 63.7%; Activity [12]: 2; MIC [13]: 0.1 µg/mL (≈ 0.292 µM); Activity [14]: 6.7%; Activity [15]: 19; Activity [16]: 96.7%; No. of survivors/total [17]: 13; Survivors [18]: 65%; Survivors [19]: 71%; Activity [20]: 29; No. of survivors/total [21]: 9; Activity [22]: 0%; Survivors [23]: 20%

**Q.** With Cc1cc(CCCCCOc2ccc(C3=NCCO3)cc2)on1 as the compound, how does the maximal testable concentration [2] read?
**A.** The maximal testable concentration was 3.1 µg/mL.

**Q.** And the MIC [4]?
**A.** The MIC was 0.003 µg/mL (≈ 0.00954 µM).

**Q.** And the MIC [13]?
**A.** Its MIC is 0.1 µg/mL (≈ 0.318 µM).

**Q.** With Cc1cc(CCCCCCCOc2ccc(C3=NCC(CO)O3)cc2)on1 (stereo not given) as the compound, how does the maximal testable concentration [2] read?
**A.** Its maximal testable concentration is 3.1 µg/mL.

**Q.** And the MIC [4]?
**A.** The MIC was 2.6 µg/mL (≈ 6.98 µM).

**Q.** And the MIC [13]?
**A.** Its MIC is 1.6 µg/mL (≈ 4.3 µM).

**Q.** For Cc1cc(CCCCCCCOc2ccc(C3=NCC(C)O3)cc2)on1 (stereo not given), which maximal testable concentration [2] is on record?
**A.** The maximal testable concentration was 6.2 µg/mL.

**Q.** And the MIC [4]?
**A.** The MIC was 0.49 µg/mL (≈ 1.37 µM).

**Q.** And the MIC [13]?
**A.** The MIC was 0.06 µg/mL (≈ 0.168 µM).

**Q.** Which maximal testable concentration [2] does the source give for Cc1cc(CCCCCCCOc2ccc(C3=NC(C)(C)CO3)cc2)on1 here?
**A.** Its maximal testable concentration is 3.1 µg/mL.

**Q.** And the MIC [4]?
**A.** The MIC was 1.1 µg/mL (≈ 2.97 µM).

**Q.** What about the MIC [13] of the same compound?
**A.** Its MIC is 0.06 µg/mL (≈ 0.162 µM).

**Q.** What does the source list for COc1ccc(OCCCCCCCc2cc(C)no2)c(Cl)c1?
**A.** MIC [4]: 0.05 µg/mL (≈ 0.148 µM); MIC [13]: 0.04 µg/mL (≈ 0.118 µM)

**Q.** Which maximal testable concentration [2] does the source give for Cc1cc(CCCCCCOc2ccc(C3=NCCO3)cc2)on1 here?
**A.** Its maximal testable concentration is 3.1 µg/mL.

**Q.** And the MIC [4]?
**A.** The MIC was 0.008 µg/mL (≈ 0.0244 µM).

**Q.** What about the MIC [13] of the same compound?
**A.** Its MIC is 0.12 µg/mL (≈ 0.365 µM).

**Q.** Which results are given for Cc1cc(CCCCCCCCOc2ccc(C3=NCCO3)cc2)on1?
**A.** maximal testable concentration [2]: 8 µg/mL; MIC [4]: 0.01 µg/mL (≈ 0.0281 µM); MIC [13]: 0.16 µg/mL (≈ 0.449 µM)

**Q.** With Cc1cc(CCCCOc2ccc(C3=NCCO3)cc2)on1 as the compound, how does the maximal testable concentration [2] read?
**A.** Its maximal testable concentration is 6.2 µg/mL.

**Q.** And the MIC [4]?
**A.** The MIC was 0.49 µg/mL (≈ 1.63 µM).

**Q.** And the MIC [13]?
**A.** The MIC was 0.53 µg/mL (≈ 1.76 µM).

**Q.** For Cc1cc(CCCCCCCOc2ccc(C3=NC(C)CO3)cc2)on1 (stereo not given), which maximal testable concentration [2] is on record?
**A.** Its maximal testable concentration is 3.1 µg/mL.

**Q.** What about the MIC [4] of the same compound?
**A.** Its MIC is 0.12 µg/mL (≈ 0.337 µM).

**Q.** And the MIC [13]?
**A.** Its MIC is 0.04 µg/mL (≈ 0.112 µM).

**Q.** Which results are given for Cc1cc(CCCCCCCOc2ccc(C3=NC(CO)CO3)cc2)on1 (stereo not given)?
**A.** maximal testable concentration [2]: 3.1 µg/mL; MIC [13]: 0.9 µg/mL (≈ 2.42 µM); MIC [24]: inactive

**Q.** With CCOC(=O)c1ccc(OCCCCCCCc2cc(C)no2)cc1 as the compound, how does the MIC [4] read?
**A.** The MIC was over 0.8 µg/mL.

**Q.** What about the MIC [13] of the same compound?
**A.** Its MIC is 0.025 µg/mL (≈ 0.0724 µM).

**Q.** Which results are given for COCC1CN=C(c2ccc(OCCCCCCCc3cc(C)no3)cc2)O1 (stereo not given)?
**A.** maximal testable concentration [2]: 3.1 µg/mL; MIC [13]: 0.2 µg/mL (≈ 0.517 µM); MIC [24]: inactive

**Q.** Which maximal testable concentration [2] does the source give for Cc1cc(CCCCCCCOc2ccc(C3=N[C@H](C)CO3)cc2)on1 here?
**A.** Its maximal testable concentration is 3.1 µg/mL.

**Q.** And the MIC [4]?
**A.** The MIC was 0.16 µg/mL (≈ 0.449 µM).

**Q.** What about the MIC [13] of the same compound?
**A.** Its MIC is 0.02 µg/mL (≈ 0.0561 µM).
